Data reported in ChEMBL document CHEMBL4017520, “Discovery, Structure-Activity Relationship, and Antiparkinsonian Effect of a Potent and Brain-Penetrant Chemical Series of Positive Allosteric Modulators of Metabotropic Glutamate Receptor 4” (J Med Chem, 2017).

Assays:
[1] = target: Metabotropic glutamate receptor 4 (Homo sapiens, UniProt Q14833); assay: Positive allosteric modulation of recombinant human mGlu4 receptor expressed in HEK293 cells co-expressing Gi/Gq assessed as increase in glutamate-induced calcium flux preincubated for 10 mins followed by glutamate addition measured for 3 mins by Fluo4-AM dye based fluorescence assay; type: functional, cell-based
[2] = Drug uptake in Sprague-Dawley rat brain at 10 mg/kg, po after 30 mins post dose administered as single dose by LC-MS/MS analysis; type: ADME, organism-based; details: read-out: Drug uptake
In short: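 Rats given a single oral dose of 10 mg/kg. The first plasma sample was taken at 15 min, and sampling continued to 24 h postdose. Brain was sampled at 30 min. Values are the mean (±SEM) of 3 rats.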

[3] = Drug uptake in Sprague-Dawley rat brain at 10 mg/kg, po after 60 mins post dose administered as single dose by LC-MS/MS analysis; type: ADME, organism-based; details: read-out: Drug uptake
In short: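 Rats given a single oral dose of 10 mg/kg. Brain concentrations were measured at 30, 60 and 90 min postdose, and brain AUC0–inf was determined. Values are the mean of three rats. Lower limit of quantification was 1 ng/mL.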

Chain of Metabotropic glutamate receptor 4 (Q14833 whole entry): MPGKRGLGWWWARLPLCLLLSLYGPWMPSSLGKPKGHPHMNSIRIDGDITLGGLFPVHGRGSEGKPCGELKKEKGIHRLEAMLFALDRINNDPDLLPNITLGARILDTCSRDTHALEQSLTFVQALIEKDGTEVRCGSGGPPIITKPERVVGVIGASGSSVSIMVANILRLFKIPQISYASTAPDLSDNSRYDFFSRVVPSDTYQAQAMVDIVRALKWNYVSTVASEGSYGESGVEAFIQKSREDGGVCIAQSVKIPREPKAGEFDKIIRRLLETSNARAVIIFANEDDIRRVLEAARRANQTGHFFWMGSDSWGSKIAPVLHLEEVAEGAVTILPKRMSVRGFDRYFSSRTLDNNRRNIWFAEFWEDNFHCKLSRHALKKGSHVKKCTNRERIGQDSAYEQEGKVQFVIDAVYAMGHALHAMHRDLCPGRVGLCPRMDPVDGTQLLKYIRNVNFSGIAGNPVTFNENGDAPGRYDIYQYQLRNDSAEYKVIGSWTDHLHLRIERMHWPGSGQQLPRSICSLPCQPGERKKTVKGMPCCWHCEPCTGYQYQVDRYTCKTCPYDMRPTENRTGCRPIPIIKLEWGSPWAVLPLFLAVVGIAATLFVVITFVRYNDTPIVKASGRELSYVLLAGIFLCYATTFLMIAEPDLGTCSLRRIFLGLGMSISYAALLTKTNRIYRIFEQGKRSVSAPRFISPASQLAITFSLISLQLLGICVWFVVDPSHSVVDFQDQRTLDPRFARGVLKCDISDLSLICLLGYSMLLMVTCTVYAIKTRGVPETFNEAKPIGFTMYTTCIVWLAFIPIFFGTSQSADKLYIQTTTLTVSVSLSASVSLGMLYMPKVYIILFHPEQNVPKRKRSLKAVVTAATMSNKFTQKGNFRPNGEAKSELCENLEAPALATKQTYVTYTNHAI

SMILES	EC50 ([1]; read-out: EC50)	other results
O/N=c1\cc(-c2cc3ncccc3cn2)oc2ccccc12	0.24 µM	–
Cn1c(-c2c/c(=N\O)c3ccccc3o2)cc2ccccc21	–	EC50 ([1]; hek293): Not Active
O/N=c1\cc(-c2cc3ccccc3o2)oc2ccccc12	> 30 µM	–
O/N=c1\cc(-c2cc3ccccc3s2)oc2ccccc12	–	EC50 ([1]; hek293): Not Active
O/N=c1\cc(-c2cc3sccc3cn2)oc2ccccc12	0.2 µM	–
O/N=c1\cc(-c2ccn3ccnc3c2)oc2ccccc12	–	EC50 ([1]; hek293): Not Active
O/N=c1\cc(-c2cc3ccccc3[nH]2)oc2ccccc12	> 30 µM	–
O/N=c1\cc(-c2ccc3ccccc3n2)oc2ccccc12	–	EC50 ([1]; hek293): Not Active
O/N=c1\cc(-c2cc3cc[nH]c3cn2)oc2ccccc12	0.05 µM	–
O/N=c1\cc(-c2cc3ccsc3cn2)oc2ccccc12	0.13 µM	–
O/N=c1\cc(-c2ccc3ccccc3c2)oc2ccccc12	–	EC50 ([1]; hek293): Not Active
O/N=c1\cc(-c2cc3ccccc3cn2)oc2ccccc12	0.31 µM	–
Cc1cc(C)n2cnc(-c3c/c(=N\O)c4ccccc4o3)cc12	–	EC50 ([1]; hek293): Not Active
O=c1cc(-c2cc3ccccc3cn2)oc2ccccc12	–	EC50 ([1]; hek293): Not Active
CON=c1cc(-c2cc3ccccc3cn2)oc2ccccc12	–	EC50 ([1]; hek293): Not Active
O/N=c1\cc(-c2cnc3ccccc3c2)oc2ccccc12	3.96 µM	–
O/N=c1\cc(-c2cc3ccccc3cn2)oc2c(Cl)cccc12	–	EC50 ([1]; hek293): Not Active
O/N=c1\cc(-c2ccc3ncccc3c2)oc2ccccc12	6.99 µM	–
O/N=c1\cc(-c2cc3sccc3cn2)oc2ccc(NC3CCN(c4ccncn4)CC3)cc12	0.053 µM	concentration at 1 h [3]: < 1 ng/g
O/N=c1\cc(-c2cc3ccccc3cn2)oc2cc(Br)ccc12	1.72 µM	–
Cc1c(-c2cc3ccccc3cn2)oc2ccccc2/c1=N/O	–	EC50 ([1]; hek293): Not Active
O/N=c1\cc(/C=C/c2ccccc2)oc2ccccc12	14.2 µM	–
O/N=c1\cc(-c2cnc3ccccc3n2)oc2ccccc12	–	EC50 ([1]; hek293): Not Active
O/N=c1\cc(-c2cc3cnccc3cn2)oc2ccccc12	1.27 µM	–
O/N=c1\cc(-c2cc3ccccc3cn2)oc2cc(CCc3ccccc3)ccc12	1.74 µM	–

More lines, main results first:

EC50 ([1]; read-out: EC50)	SMILES	other results
0.86 µM	Cn1ccc2cc(-c3c/c(=N\O)c4ccccc4o3)ncc21	–
0.01 µM	CC(=O)N1CCC(Oc2ccc3oc(-c4cc5cccn5cn4)c/c(=N\O)c3c2)CC1	concentration at 0.5 h [2]: 24.1 ng/g; concentration at 1 h [3]: 12.1 ng/g
1.01 µM	O/N=c1\cc(-c2cc3ccccc3cn2)oc2ccc(C3CC3)cc12	–
0.019 µM	Cc1cc(CCCOc2ccc3oc(-c4cc5cccn5cn4)c/c(=N\O)c3c2)ccn1	concentration at 0.5 h [2]: 77.3 ng/g; concentration at 1 h [3]: 82.5 ng/g
1.63 µM	O/N=c1\cc(-c2cc3ccccc3cn2)oc2ccc(OC(F)(F)F)cc12	–
9.84 µM	CN1CCN(CCOc2ccc3oc(-c4cc5ccccc5cn4)c/c(=N\O)c3c2)CC1	–
0.165 µM	CN(C)C1CCN(CCOc2ccc3oc(-c4cc5cccn5cn4)c/c(=N\O)c3c2)CC1	concentration at 0.5 h [2]: 2.8 ng/g; concentration at 1 h [3]: 2.9 ng/g
2.34 µM	O/N=c1\cc(-c2cc3cccn3cn2)oc2ccc(OCCN3CCCC3)cc12	–
0.75 µM	COCCOc1ccc2oc(-c3cc4ccccc4cn3)c/c(=N\O)c2c1	–
3.01 µM	COCCOc1ccc2/c(=N/O)cc(-c3cc4ccccc4cn3)oc2c1	–
1.39 µM	COc1ccc2oc(-c3cc4ccccc4cn3)c/c(=N\O)c2c1	–
1.16 µM	COc1ccc2/c(=N/O)cc(-c3cc4ccccc4cn3)oc2c1	–
2.47 µM	O/N=c1\cc(-c2cc3ccccc3cn2)oc2ccc(C(F)(F)F)cc12	–
5.26 µM	CN1CCN(CCCNc2ccc3oc(-c4cc5ccccc5cn4)c/c(=N\O)c3c2)CC1	–
0.69 µM	O/N=c1\cc(-c2cc3ccccc3cn2)oc2ccc(Br)cc12	–
1.71 µM	CN1CCN(CCOc2ccc3oc(-c4cc5cccn5cn4)c/c(=N\O)c3c2)CC1	–
0.15 µM	O/N=c1\cc(-c2cc3cccn3cn2)oc2ccc(OCCN3CCC(F)(F)CC3)cc12	–
0.28 µM	O/N=c1\cc(-c2cn3cccc3cn2)oc2ccccc12	–
0.98 µM	Cc1ccc2oc(-c3cc4ccccc4cn3)c/c(=N\O)c2c1	–
